This is an account of results in ChEMBL document CHEMBL5316289, “Structure-Based Rational Design of Small α-Helical Peptides with Broad-Spectrum Activity against Multidrug-Resistant Pathogens” (J Med Chem, 2023).

For assay [1], the system named is Staphylococcus aureus. As to the kind of experiment: Antibacterial activity against methicillin resistant Staphylococcus aureus ATCC BAA 1556 assessed as fold increase in MIC incubated for 24 hrs in presence of Ca2+ ions by CLSI based broth microdilution method. Format: functional. Put shortly: (§1)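 CLSI broth microdilution. Overnight cultures diluted in cation-adjusted Mueller Hinton broth to 10^6 CFU/mL, mixed 1:1 with 2-fold serial peptide dilutions, 24 h at 37 °C. […] MIC is the lowest concentration inhibiting growth. Three independent assays in triplicate.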
On the technique in general: In broth dilution the organism is exposed to a series of concentrations in liquid medium.

For assay [2], the system named is Escherichia coli. As to the kind of experiment: Bactericidal activity against […] Escherichia coli ATCC BAA 2452 assessed as inhibition of bacterial growth at 4 times of MIC incubated for 4 hrs by Time kill assay. Format: functional. The procedure, abridged: (§2)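 Aliquots taken every 30 min for 4 h and plated on agar for viable colony counts. Two independent experiments in triplicate.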

For assay [3], the system named is HepaRG. Kind of assay: Antiproliferative activity human HepaRG cells assessed as reduction in cell viability at 250 ug/ml incubated for 24 hrs by MTS assay. Format: functional. Particulars: dose 250 µg/ml. The procedure, abridged:
(§3)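 Cells seeded at 10,000 per well 24 h before treatment. Media: MRC-5 and HEK293 in DMEM with 10% FBS; HepaRG in William's E with GlutaMAX; HEKa in Dermal Cell Basal medium plus keratinocyte growth kit. Peptide at 10–250 μg/mL in triplicate for 24 h, 37 °C, 5% CO2. MTS added for 2 h, then A490 read. Survival is blank-corrected OD as % of untreated control.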

Assay [4] deals with Escherichia coli. Kind of assay: Bactericidal activity against […] Escherichia coli ATCC BAA 2452 assessed as inhibition of bacterial growth at MIC to 4 times of MIC by Time kill assay. In kind it is functional, organism-based. Particulars: time 4.0 hrs, TDE = time-dependent effect. The procedure, abridged:
as §2

Assay [5] relates to Cell membrane. Kind of assay: Disruption of cell membrane in Escherichia coli ATCC BAA-2452 assessed as cell membrane perturbation measured after 1 hrs by PI and DAPI double staining based fluorescence microscopic analysis. Format: subcellular. The procedure, abridged:
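Mid-log E. coli ATCC BAA-2452 was washed three times in PBS (10 mM, pH 7.3). Cells at 10^7 CFU/mL were exposed to agent at MIC or 4× MIC for 1 h, then pelleted at 3000g and washed. Staining was PI for 15 min, then DAPI for 15 min, both at 37 °C in the dark. Untreated cells were processed alike. Imaged by fluorescence microscopy with 60× oil objective.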

In assay [6] the test system is Cell membrane. Kind of assay: Induction of membrane disruption in bacterial inner membrane mimic DOPC/DOPG (7:3) large unilamellar vesicles assessed as induction of dye leakage at 50 ug/ml measured after 100 mins by calcein dye based analysis. Format: subcellular. The note with it: dose 50.0 µg/ml. Put shortly: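 LUVs loaded with calcein: DOPC/DOPG 7:3 w/w (bacterial mimic) or DOPC/cholesterol 10:1 w/w (mammalian mimic). Mixed 1:1 by volume with peptide at 5, 10, 20, 30 or 50 μg/mL. Fluorescence (ex 490/em 520 nm) read every 10 min for 100 min. Leakage expressed relative to 10% Triton X-100 lysis (100%), after subtracting liposome background. Triplicate.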

Assay [7] concerns Staphylococcus aureus. Kind of assay: Induction of membrane morphological changes in methicillin resistant Staphylococcus aureus ATCC BAA 1556 assessed as cell surface wrinkling at 4 times of MIC measured after 1 hrs by FE-SEM analysis. In kind it is functional, organism-based. Put shortly: (§4)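 Methods give 30 min; legend gives 1 h. Washed, fixed in 4% glutaraldehyde in 0.2 M Na-cacodylate for 3 h, dehydrated through graded ethanol, dried with HMDS, Au/Pd-coated (~20 nm) and imaged by SEM. Untreated cells as control.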

Assay [8] deals with Escherichia coli. Kind of assay: Antibacterial activity against Escherichia coli ATCC 25922 assessed as fold increase in MIC incubated for 24 hrs in presence of NH4+ ions by CLSI based broth microdilution method. In kind it is functional. The procedure, abridged:
(§5)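 E. coli MICs by CLSI broth microdilution in cation-adjusted Mueller Hinton broth. […] Inoculum was 10^6 CFU/mL with 2-fold serial peptide dilutions, incubated 24 h at 37 °C. MIC is the lowest concentration inhibiting growth. Three independent assays, each in triplicate.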

Assay [9] can be described thus: Antiproliferative activity human HEKa cells assessed as reduction in cell viability at 50 ug/ml incubated for 24 hrs by MTS assay. The note with it: dose 50 µg/ml. Format: functional. The procedure, abridged:
as §3
A general note: Tetrazolium dyes change colour on reduction, which living cells bring about.

The test system of assay [10] is Staphylococcus aureus. As to the kind of experiment: Induction of membrane morphological changes in methicillin resistant Staphylococcus aureus ATCC BAA 1556 assessed as cellular debris formation at 4 times of MIC measured after 1 hrs by FE-SEM analysis. In kind it is functional, organism-based. The procedure, abridged: as §4
The subject of assay [11] is Staphylococcus aureus. Kind of assay: Induction of membrane morphological changes in methicillin resistant Staphylococcus aureus ATCC BAA 1556 assessed as cell surface roughening at 4 times of MIC measured after 1 hrs by FE-SEM analysis. In kind it is functional, organism-based. Put shortly:
as §4

In assay [12] the test system is Staphylococcus aureus. As to the kind of experiment: Antibacterial activity against methicillin resistant Staphylococcus aureus ATCC BAA 1556 assessed as fold increase in MIC incubated for 24 hrs in presence of Na+ ions by CLSI based broth microdilution method. Format: functional. Put shortly: as §1
Assay [13] concerns HEK293. As to the kind of experiment: Antiproliferative activity human HEK293 cells assessed as reduction in cell viability at 50 ug/ml incubated for 24 hrs by MTS assay. The note with it: dose 50 µg/ml. In kind it is functional. The procedure, abridged: as §3
Assay [14] deals with Escherichia coli. As to the kind of experiment: Induction of membrane morphological changes in Escherichia coli ATCC BAA-2452 assessed as cellular debris formation at 4 times of MIC measured after 1 hrs by FE-SEM analysis. In kind it is functional, organism-based. Put shortly: (§6)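 E. coli ATCC BAA-2452 grown to exponential phase in MHB at 37 °C with shaking, then diluted to 2 × 10^6 CFU/mL. […] Cells were PBS-washed and fixed 3 h in 4% glutaraldehyde in 0.2 M cacodylate. Then ethanol-dehydrated, HMDS-dried, Au/Pd-coated and imaged by FE-SEM. Untreated control.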

For assay [15], the system named is Cell membrane. As to the kind of experiment: Disruption of cell membrane in methicillin resistant Staphylococcus aureus ATCC BAA 1556 assessed as cell membrane perturbation at 4 times of MIC measured after 1 hrs by DAPI and PI double staining based fluorescence microscopic analysis. The procedure, abridged: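 Mid-log cells washed in PBS (10 mM, pH 7.3), 10^7 CFU/mL, treated at MIC and 4× MIC for 1 h. Pelleted and washed, then stained with PI for 15 min at 37 °C in the dark, then DAPI for 15 min at 37 °C in the dark. Untreated controls. Imaged by fluorescence microscopy, 60× oil objective.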

In assay [16] the test system is Escherichia coli. Kind of assay: Antibacterial activity against Escherichia coli ATCC 25922 assessed as fold increase in MIC incubated for 24 hrs in presence of Na+ ions by CLSI based broth microdilution method. In kind it is functional. The procedure, abridged:
as §5

In assay [17] the test system is Escherichia coli. As to the kind of experiment: Induction of membrane morphological changes in Escherichia coli ATCC BAA-2452 assessed as cell surface blebs formation at 4 times of MIC measured after 1 hrs by FE-SEM analysis. In kind it is functional, organism-based. Put shortly:
as §6

A short description of assay [18]: Antiproliferative activity human HEKa cells assessed as reduction in cell viability at 250 ug/ml incubated for 24 hrs by MTS assay. In kind it is functional. The note with it: dose 250 µg/ml. Put shortly: as §3

Activity calls are given as the source filed them. No cut-off for these calls is given here.

For H-KWLKKWLKWWKK-NH2, the “fold change (FC)” value in [1], in assay [8], in assay [12] and in [16] was 2 each time. Further, the “inhibition (INH)” value in [2] was determined as 70%. In addition, the Activity in assay [3] is >60%; in assay [5] it was “Dose-Dependent Effect”; in assay [6], 80%; in assay [9], >75%; in assay [13], >75%. In assay [4], the inhibition result is “Tde”. The outcome in assay [7], in assay [10], in assay [11], in assay [14], in assay [15] and in [17] was Active.

As for H-RWLRRWLRWWRR-NH2, the “fold change (FC)” value in assay [1], in assay [8], in assay [12] and in assay [16] was 2 throughout. Also, the Activity was <30% in assay [3]; “Dose-Dependent Effect” in assay [5]; 80% in [6]; <60% in assay [9]; <30% in assay [18]; <60% in assay [13]. Besides, the inhibition entry in [4] was “Tde”. Further, the outcome in assay [15] was Active.
